Laboratory results reported in ChEMBL document CHEMBL4138260, “Novel Naphthalimide Aminothiazoles as Potential Multitargeting Antimicrobial Agents” (ACS Med Chem Lett, 2017).
Converted amounts (≈) assume the structure as drawn. The source made the active and inactive calls. The rule behind the calls is not given here.

Columns and labels:
Escherichia coli [1] = experiment: Antimicrobial activity against Escherichia coli after 24 hrs by two fold serial dilution method; type: functional
In short: (§1)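 MICs by CLSI-recommended two-fold serial broth dilution against the listed bacterial strains.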

Pseudomonas aeruginosa [2] = experiment: Antimicrobial activity against Pseudomonas aeruginosa ATCC 27853 after 24 hrs by two fold serial dilution method; type: functional; in short: as §1
Staphylococcus aureus [3] = experiment: Antimicrobial activity against Staphylococcus aureus ATCC 29213 after 24 hrs by two fold serial dilution method; type: functional; in short: as §1
Staphylococcus aureus [4] = experiment: Antimicrobial activity against Staphylococcus aureus after 24 hrs by two fold serial dilution method; type: functional, organism-based
In short: (§2)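 MIC determined in vitro by two-fold serial dilution, following the procedure recommended by the Clinical and Laboratory Standards Institute (CLSI).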

Enterococcus faecalis = experiment: Antimicrobial activity against Enterococcus faecalis after 24 hrs by two fold serial dilution method; type: functional, organism-based; in short: as §2
Staphylococcus aureus [5] = experiment: Antimicrobial activity against methicillin-resistant Staphylococcus aureus after 24 hrs by two fold serial dilution method; type: functional; in short: as §1
Pseudomonas aeruginosa [6] = experiment: Antimicrobial activity against Pseudomonas aeruginosa after 24 hrs by two fold serial dilution method; type: functional; in short: as §1
Klebsiella pneumoniae = experiment: Antimicrobial activity against Klebsiella pneumoniae after 24 hrs by two fold serial dilution method; type: functional, organism-based; in short: as §2
Acinetobacter baumannii [7] = experiment: Antimicrobial activity against Acinetobacter baumannii after 24 hrs by two fold serial dilution method; type: functional; in short: as §2
Escherichia coli [8] = experiment: Antimicrobial activity against Escherichia coli ATCC 25922 after 24 hrs by two fold serial dilution method; type: functional; settings: for MIC: ATCC 25922, 24 h; in short: as §1
Staphylococcus aureus [9] = experiment: Antimicrobial activity against Staphylococcus aureus ATCC 25923 after 24 hrs by two fold serial dilution method; type: functional; in short: as §1
Albumin = Albumin (Homo sapiens, UniProt P02768); experiment: Binding affinity to human serum albumin by UV-visible absorption spectroscopy; type: ADME; settings: isolated protein
Chain of Albumin (P02768 whole entry): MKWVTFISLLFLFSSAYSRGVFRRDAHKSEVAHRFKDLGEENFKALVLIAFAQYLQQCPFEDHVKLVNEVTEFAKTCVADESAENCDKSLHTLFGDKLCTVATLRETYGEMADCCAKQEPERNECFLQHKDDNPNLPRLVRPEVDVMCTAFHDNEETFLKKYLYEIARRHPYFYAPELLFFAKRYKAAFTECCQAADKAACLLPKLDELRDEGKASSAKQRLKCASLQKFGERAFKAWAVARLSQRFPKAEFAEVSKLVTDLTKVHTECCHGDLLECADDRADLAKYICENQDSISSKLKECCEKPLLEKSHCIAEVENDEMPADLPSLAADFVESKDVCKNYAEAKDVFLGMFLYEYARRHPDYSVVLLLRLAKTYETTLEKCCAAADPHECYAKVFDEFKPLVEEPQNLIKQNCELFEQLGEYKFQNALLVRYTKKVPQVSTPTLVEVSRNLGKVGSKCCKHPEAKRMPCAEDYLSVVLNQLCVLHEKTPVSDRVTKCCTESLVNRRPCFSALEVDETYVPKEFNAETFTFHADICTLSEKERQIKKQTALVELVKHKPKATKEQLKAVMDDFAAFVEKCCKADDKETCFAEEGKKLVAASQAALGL

Escherichia coli [10] = experiment: Potency index, ratio of chloromycin MIC to compound MIC against Escherichia coli ATCC 25922; type: functional
Staphylococcus aureus [11] = experiment: Membrane permeabilization of methicillin-resistant Staphylococcus aureus cytoplasmic membrane at 12 times MIC after 60 mins by propidium iodide staining based fluorescence assay; type: functional, organism-based
In short: (§3)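 Cytoplasmic membrane permeabilization of MRSA or E. coli with propidium iodide. Fluorescence intensity of the compound/PI-treated bacterial mixtures was followed over time up to steady state, with two control groups run in parallel.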

Escherichia coli [12] = experiment: Membrane permeabilization of Escherichia coli cytoplasmic membrane at 12 times MIC after 60 mins by propidium iodide staining based fluorescence assay; type: functional, organism-based; in short: as §3
[13] = Cytotoxicity against […] RAW264.7 cells assessed as cell viability at 128 ug/ml after 24 hrs by MTT assay; type: cell-based; settings: read-out: Activity
In short: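 Cytotoxicity in […] RAW 264.7 macrophages by MTT assay at concentrations up to 128 μg/mL. Read-out was percent cell viability.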

Escherichia coli [14] = experiment: Potency index, ratio of norfloxacin MIC to compound MIC against Escherichia coli ATCC 25922; type: functional
Staphylococcus aureus [15] = experiment: Bactericidal activity against methicillin-resistant Staphylococcus aureus assessed as log reduction in bacterial count at 4 times MIC measured up to 7 hrs by time kill assay; type: functional
In short: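 Time-kill kinetics against MRSA with the compound at 4 × MIC. Viable bacteria were counted over time as log CFU/mL.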

Staphylococcus aureus [16] = experiment: Antimicrobial activity against methicillin-resistant Staphylococcus aureus measured every 24 hrs post passages for 16 days; type: functional, organism-based
In short: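 Resistance-development study in MRSA, with MIC re-measured over serial passages. Norfloxacin and chloromycin were run alongside as reference drugs.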

DNA = experiment: Induction of methicillin-resistant Staphylococcus aureus DNA intercalation assessed as compound-DNA complex formation incubated for 1 hr by UV-visible absorption spectroscopy; type: nucleic-acid assay
Acinetobacter baumannii [17] = experiment: Potency index, ratio of chloromycin MIC to compound MIC against Acinetobacter baumannii; type: functional

With `CCCCCCCCCCCCCCCCN1CCN(c2ccc3c4c(cccc24)C(=O)N(Nc2nccs2)C3=O)CC1` the Activity (Escherichia coli [1]) was “inactive”, the Activity (Pseudomonas aeruginosa [2]) was “inactive” and the Activity (Staphylococcus aureus [3]) was “inactive”. The Activity (Staphylococcus aureus [4]) was “inactive”, the Activity (Enterococcus faecalis) was “inactive” and the Activity (Staphylococcus aureus [5]) was “inactive”. For the same compound, the Activity (Pseudomonas aeruginosa [6]) was “inactive”, the Activity (Klebsiella pneumoniae) was “inactive” and the Activity (Acinetobacter baumannii [7]) was “inactive”. For the same compound, the Activity (Escherichia coli [8]) was “inactive” and the Activity (Staphylococcus aureus [9]) was “inactive”.

For `O=C1c2cccc3c(Br)ccc(c23)C(=O)N1Nc1nccs1`, the Activity (Escherichia coli [1]) was “Active”, the Activity (Pseudomonas aeruginosa [2]) was “Active” and the Activity (Staphylococcus aureus [3]) was “Active”. For the same compound, the Activity (Staphylococcus aureus [4]) was “Active”, the Activity (Enterococcus faecalis) was “Active” and the Activity (Staphylococcus aureus [5]) was “Active”. The Activity (Pseudomonas aeruginosa [6]) was “Active”, the Activity (Klebsiella pneumoniae) was “Active” and the Activity (Acinetobacter baumannii [7]) was “Active”. The Activity (Escherichia coli [8]) was “Active” and the Activity (Staphylococcus aureus [9]) was “Active”.

With `CCCCCCCCCCCCN1CCN(c2ccc3c4c(cccc24)C(=O)N(Nc2nccs2)C3=O)CC1` the Activity (Escherichia coli [1]) was “inactive”, the Activity (Pseudomonas aeruginosa [2]) was “inactive” and the Activity (Staphylococcus aureus [3]) was “inactive”. The Activity (Staphylococcus aureus [4]) was “inactive”, the Activity (Enterococcus faecalis) was “inactive” and the Activity (Staphylococcus aureus [5]) was “inactive”. For the same compound, the Activity (Pseudomonas aeruginosa [6]) was “inactive”, the Activity (Klebsiella pneumoniae) was “inactive” and the Activity (Acinetobacter baumannii [7]) was “inactive”. For the same compound, the Activity (Escherichia coli [8]) was “inactive” and the Activity (Staphylococcus aureus [9]) was “inactive”.

In the case of `O=C1c2cccc3c(N4CCNCC4)ccc(c23)C(=O)N1Nc1nccs1`, the Activity (Albumin) is reported as “Active”, the Ratio (Escherichia coli [10]) is reported as 4 and the Activity (Staphylococcus aureus [11]) is reported as “Active”. It also gave an MIC (Escherichia coli [1]) of 4 to 16 µg/mL (≈ 10.5 to 42.2 µM), an MIC (Pseudomonas aeruginosa [2]; ATCC 27853, 24 h) of 4 to 16 µg/mL (≈ 10.5 to 42.2 µM) and an MIC (Staphylococcus aureus [3]; ATCC 29213, 24 h) of 2 µg/mL (≈ 5.27 µM). For the same compound, the MIC (Staphylococcus aureus [5]) was 4 µg/mL (≈ 10.5 µM), the MIC (Pseudomonas aeruginosa [6]) was 4 to 16 µg/mL (≈ 10.5 to 42.2 µM) and the Activity (Escherichia coli [12]) was “Active”. For the same compound, the viability at 24 h, 128 ug/ml [13] was 80.1%, the Activity (Acinetobacter baumannii [7]) was “inactive” and the MIC (Escherichia coli [8]) was 4 to 16 µg/mL (≈ 10.5 to 42.2 µM). For the same compound, the Ratio (Escherichia coli [14]) was 2, the Activity (Staphylococcus aureus [15]) was >3 CFU/ml and the MIC (Staphylococcus aureus [9]; ATCC 25923, 24 h) was 4 µg/mL (≈ 10.5 µM). For the same compound, the Activity (Staphylococcus aureus [16]) was “Active” and the Activity (DNA) was “Active”.

For `O=C1c2cccc3c(N4CCOCC4)ccc(c23)C(=O)N1Nc1nccs1`, the Ratio (Acinetobacter baumannii [17]) was 2 and the MIC (Acinetobacter baumannii [7]) was 8 µg/mL (≈ 21 µM).

For `CCn1cc(C(=O)O)c(=O)c2cc(F)c(N3CCNCC3)cc21` [NORFLOXACIN], the MIC (Acinetobacter baumannii [7]) was 8 µg/mL (≈ 25.1 µM) and the MIC (Escherichia coli [8]) was 8 µg/mL (≈ 25.1 µM).

For `CCCCCCCCCCN1CCN(c2ccc3c4c(cccc24)C(=O)N(Nc2nccs2)C3=O)CC1`, the Activity (Escherichia coli [1]) was “inactive”, the Activity (Pseudomonas aeruginosa [2]) was “inactive” and the Activity (Staphylococcus aureus [3]) was “inactive”. For the same compound, the Activity (Staphylococcus aureus [4]) was “inactive”, the Activity (Enterococcus faecalis) was “inactive” and the Activity (Staphylococcus aureus [5]) was “inactive”. The Activity (Pseudomonas aeruginosa [6]) was “inactive”, the Activity (Klebsiella pneumoniae) was “inactive” and the Activity (Acinetobacter baumannii [7]) was “inactive”. The Activity (Escherichia coli [8]) was “inactive” and the Activity (Staphylococcus aureus [9]) was “inactive”.
